# Data: ChEMBL document CHEMBL1135577, “Synthesis and biological evaluation of structurally highly modified analogues of the antimitotic natural product curacin A” (J Med Chem, 2002)
# pIC50: −log10 of the molar value. Active and inactive are the calls of the source. The rule behind the calls is not given here.
# Key:
# Tubulin (Bos taurus) = experiment: Inhibition of tubulin polymerization of purified bovine brain tubulin
# MCF7 = experiment: Tested for 50% growth inhibitory concentration by using MCF-7 cell lines.; format: functional; details: Homo sapiens
# Method in brief: (§1)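 Cultured human tumor cells were seeded at 500-2000 cells/well, allowed to attach for 48 h, then exposed continuously for 48 h to DMSO vehicle or agent at five concentrations (e.g., 50-0.08 μM, 10-0.016 μM or 1-0.0016 μM series), each in quadruplicate. A time-zero plate was included. Cell number was read by MTS/phenazine methanesulfonate at A490-A630. Values are means (N = 4 over 10 concentrations) ± SD.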
# A2780 [1] = experiment: Tested for colchicine binding inhibition, using human ovarian cancer cell lines (at 5 uM ); format: functional
# Method in brief: (§2)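 [3H]colchicine (5 μM) was incubated with 1 μM tubulin and agent (1-250 μM) or DMSO vehicle (5% v/v) at 30 °C for 15 min or 37 °C for 10 min, in 1 M monosodium glutamate, 0.1 M glucose-1-phosphate, 1 mM MgCl2, 1 mM GTP and 0.5 mg/mL BSA. Samples were filtered through DEAE-cellulose and counted by scintillation. Values are means (N = 9 over four concentrations) ± SD.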
# PC-3 [2] = experiment: 50% Growth inhibitory concentration by using PC -3 human prostate carcinoma cell lines (48h continuous exposure); format: functional; details: PC-3, 48 h
# Method in brief: as §1
# 2008 [3] = experiment: 50% Growth inhibitory concentration( GI 50 ) by using 2008 human ovarian carcinoma cell lines.; format: functional
# Method in brief: as §1
# A2780 [4] = experiment: Compound was tested for Tubulin polymerization inhibition by using human ovarian cancer cell lines.; format: functional
# Method in brief: (§3)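 Tubulin (10 μM final, 1 mg/mL) was preincubated with agent in DMSO (4% v/v final) and 0.8 M monosodium glutamate for 15 min at 30 °C, then cooled to 0 °C and GTP (0.4 mM final) added. Turbidity at 350 nm was followed for 20 min at 30 °C. […] Values are averages of two determinations.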
# A2780 [5] = experiment: Compound was tested for colchicine binding inhibition by using human ovarian carcinoma cell lines (at 5 uM );NA means not active; format: functional, cell-based
# Method in brief: as §2
# A2780 [6] = experiment: Compound was tested for Tubulin polymerization inhibition by using human ovarian carcinoma cell lines.;NA means not active; format: functional, cell-based
# Method in brief: as §3
# 2008 [7] = experiment: Compound was tested for 50% growth inhibitory concentration by using human ovarian carcinoma cell lines (2008); format: functional
# Method in brief: as §1
# A2780 [8] = experiment: Compound was tested for colchicine Binding Inhibition by using human ovarian carcinoma cell line (at 5 uM ); format: functional
# Method in brief: as §2
# PC-3 [9] = experiment: Compound was tested for 50% growth inhibitory concentration by using human prostate carcinoma cell lines (PC -3); format: functional
# Method in brief: as §1
# A2780 [10] = experiment: Compound was tested for Tubulin polymerization inhibition by using human ovarian carcinoma cell lines.; format: functional
# Method in brief: as §3
# MDA-MB-231 = experiment: Compound was tested for 50% Growth Inhibitory concentration by using MDA-MB-231 cell lines.; format: functional; details: Homo sapiens
# Method in brief: as §1
# [11] = Average growth inhibition activity in analogy of ca.; format: functional
# Method in brief: as §1
# A2780 [12] = experiment: Inhibition of tubulin polymerization in analogy of ca.; format: functional, cell-based; details: Homo sapiens
# Method in brief: as §3
# A2780 [13] = experiment: Compound tested for colchicine Binding Inhibition by using human ovarian carcinoma cell line (at 5 uM ); format: functional
# Method in brief: as §2
# A2780 [14] = experiment: Compound was tested for 50% Growth Inhibitory concentration by using A2780 cell lines.; details: Homo sapiens
smiles,measurement,setting,value
C=CC[C@@H](CC/C(C)=C/C=C/CC/C=C\[C@@H]1CSC([C@H]2C[C@@H]2C)=N1)OC,pIC50,Tubulin (Bos taurus),6.11
same,GI50,MCF7,990 nM
same,inhibition at 5 µM,A2780 [1],88%
CCC[C@@H](CC/C(C)=C/C=C/CC/C=C\[C@@H]1CSC([C@@H]2C[C@@H]2C)=N1)OC,pIC50,Tubulin (Bos taurus),5.92
same,GI50,MCF7,50 nM
same,inhibition at 5 µM,A2780 [1],85%
C=CC[C@@H](CC/C(C)=C/C=C/CC/C=C\[C@@H]1COC(C(C)(C)C)=N1)OC,GI50,PC-3 [2],6200 nM
same,GI50,2008 [3],450 nM
same,TPI,A2780 [4],0%
same,inhibition at 5 µM,A2780 [1],< 10%
C/C=C\[C@@H]1CSC([C@@H]2C[C@@H]2C)=N1,NA,A2780 [5],inactive
same,NA,A2780 [6],inactive
C=CC[C@@H](CC/C(C)=C/C=C/CC/C=C\[C@@H]1CSC([C@@H]2C[C@@H]2C)=N1)OCOC,pIC50,Tubulin (Bos taurus),6.19
same,GI50,MCF7,220 nM
same,inhibition at 5 µM,A2780 [1],81%
C=CC[C@@H](CC/C(C)=C/C=C/CC/C=C\[C@@H]1CSC(C(C)(C)C)=N1)OC,GI50,PC-3 [2],130 nM
same,GI50,2008 [3],220 nM
same,TPI,A2780 [4],100%
same,inhibition at 5 µM,A2780 [1],35%
COc1cc(/C=N\OC[C@H]2C[C@@H]2C2C[C@]2(C)CCC(O)c2cccs2)cc(OC)c1OC (stereo not given in full),GI50,2008 [7],9900 nM
same,inhibition at 5 µM,A2780 [8],< 10%
same,GI50,PC-3 [9],1200 nM
same,TPI,A2780 [10],26%
same,GI50,MDA-MB-231,980 nM
C=CC[C@@H](CC/C(C)=C/C=C/CC/C=C\[C@@H]1CSC([C@@H]2C[C@@H]2C)=N1)OC(=O)c1ccccc1,pIC50,Tubulin (Bos taurus),< 4.10
same,GI50,MCF7,> 10000 nM
same,inhibition at 5 µM,A2780 [1],5%
C=CC[C@@H](CC/C(C)=C/C=C/CCCO)OC,pIC50,Tubulin (Bos taurus),< 4.10
same,GI50,MCF7,> 10000 nM
same,inhibition at 5 µM,A2780 [1],0%
COc1cc(/C=C\CC/C=C/C=C(\C)CCC(O)c2cc3ccccc3o2)cc(OC)c1OC (stereo not given),GI50,[11],250 nM
same,pIC50,A2780 [12],6.00
COc1cc(COCCC/C=C/C=C(\C)CCC(O)c2cccs2)cc(OC)c1OC (stereo not given),GI50,2008 [7],15000 nM
same,inhibition at 5 µM,A2780 [13],< 10%
same,GI50,PC-3 [9],18000 nM
same,TPI,A2780 [10],7%
same,GI50,MDA-MB-231,> 50000 nM
C=CC[C@@H](CC/C(C)=C/C=C/CC/C=C\[C@@H]1CSC([C@H]2C[C@H]2C)=N1)OC,pIC50,Tubulin (Bos taurus),5.68
same,GI50,MCF7,360 nM
same,inhibition at 5 µM,A2780 [1],48%
CCCCCCCc1cccc(CC/C=C\[C@@H]2CSC([C@@H]3C[C@@H]3C)=N2)c1,pIC50,Tubulin (Bos taurus),< 4.30
C=CC[C@@H](CC/C=C/C=C/CC/C=C\[C@@H]1CSC([C@@H]2C[C@@H]2C)=N1)OC,GI50,MCF7,340 nM
same,inhibition at 5 µM,A2780 [1],53%
COC[C@H]1C[C@H]1C1=NC(COC/C=C(\C)CC/C=C(\C)CCC=C(C)C)CS1 (stereo not given in full),GI50,A2780 [14],> 25000 nM
CCC[C@@H](CC/C(C)=C/C=C/CCCCC1CSC([C@@H]2C[C@@H]2C)=N1)OC (stereo not given in full),pIC50,Tubulin (Bos taurus),5.34
same,GI50,MCF7,3300 nM
same,inhibition at 5 µM,A2780 [1],1%
C=CCCC1=N[C@H](/C=C\CC/C=C/C=C(\C)CC[C@H](CC=C)OC)CS1,pIC50,Tubulin (Bos taurus),6.04
same,GI50,MCF7,300 nM
same,inhibition at 5 µM,A2780 [1],83%
COc1cc(/C=C/CC/C=C/C=C(\C)CCC(O)c2cccs2)cc(OC)c1OC (stereo not given),GI50,PC-3 [2],35000 nM
same,GI50,2008 [3],21000 nM
same,TPI,A2780 [4],25%
same,inhibition at 5 µM,A2780 [1],< 10%
CCCCCCCCCCCC/C=C\[C@@H]1CSC([C@@H]2C[C@@H]2C)=N1,pIC50,Tubulin (Bos taurus),< 4.30
